Results from ChEMBL document CHEMBL4513216, “Probing the Open Global Health Chemical Diversity Library for Multistage-Active Starting Points for Next-Generation Antimalarials” (ACS Infect Dis, 2020).

Experiment: Toxicity liver stage against HepG2, at 10uM
Format: cell-based
Design: test concentration 10 uM, cell line HepG2-A16-CD81EGFP
Conditions: human, HepG2-A16-CD81EGFP cells; read-out: INHIBITION
Summary of the method: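 Uninfected HepG2-A16-CD81EGFP cells, 3 × 10^3 per well, 1536-well, plated on prespotted compound at 10 μM final, parasite-free screening media added to match infected plates; puromycin 10 μM positive, DMSO 0.5% negative; run in parallel with 48 h PbLuc assay at 37 °C, 5% CO2; viability by CellTiter-Glo luminescence, normalized to controls.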

Row | Structure (SMILES) | cytotoxicity at 10 µM
1 | Cc1ccc(CN2CCOCC2)cc1NC(=O)c1ccsc1 | 3.22%
2 | CC(C)c1nccn1C(C)C(=O)NC1Cc2ccccc2C1 (stereo unspecified) | -5.03%
3 | CCNC(=O)N1CCC(NC(=O)NCCc2cccc(C)c2)C1 (stereo unspecified) | -42.2%
4 | CC(C)(C(=O)NCC1CCN(Cc2ccccn2)C1)c1ccccc1 (stereo unspecified) | -3.09%
5 | c1cnc(N2CCCn3nnc(COCC4CC4)c3C2)nc1 | -4.97%
6 | Cc1cc(CN2C[C@@H]3COC[C@]3(COCC(=O)N(C)C)C2)no1 | 1.44%
7 | Cc1noc(C)c1C(=O)N(Cc1ccsc1)CC1CCCO1 (stereo unspecified) | 3.91%
8 | Cc1nc(N2CCC(C(O)c3nccn3C)CC2)c2c(C)noc2n1 (stereo unspecified) | 7.54%
9 | O=C(Cc1ccn[nH]1)Nc1cncc(Br)c1O | -3.93%
10 | c1ccc2c(N3CCCCC3Cn3cncn3)ncnc2c1 (stereo unspecified) | 4.16%
11 | Cn1cc(-c2cnc(N3CCOCC3)nc2)cc1C(=O)NCCO | 7.15%
12 | Cc1cncc(C(=O)N(c2ccc(F)cn2)C2CCOCC2)c1 | 0.0591%
13 | CNS(=O)(=O)c1cccc(CNc2ncccn2)c1 | -9.7%
14 | CN1CCCN(C(=O)c2cnc(Cc3c(Cl)cccc3Cl)nc2O)CC1 | -0.862%
15 | CNC(=O)NCC1CCC2(CCN(c3ncccn3)CC2)CO1 (stereo unspecified) | -107%
16 | CCCn1ccnc1CN1C[C@@H](CN2CCCN(C)CC2)[C@@H](CO)C1 | 2.81%
17 | COc1ccccc1OCCCN1CC=C(c2cnn(C)c2)CC1 | 8.32%
18 | Cc1c(C(=O)N2CCC2)nnn1-c1ccc2ncccc2c1 | -2.29%
19 | O=C(NCCOc1ccc(C(F)(F)F)cn1)c1ccoc1 | -10.1%
20 | Cc1cc(NC(=O)c2nc(N3CCCC3)ncc2Cl)nc(C(C)C)n1 | 69.3%
21 | CCc1nc(CN2CCN(C(=O)c3csnn3)CC2)cs1 | -9.04%
22 | Cc1ncc(CN(C)C2CCCN(c3cccnn3)C2)s1 (stereo unspecified) | 0.709%
23 | CCC(C)CN1CCC(n2cc(C3CCCC3)nn2)CC1 (stereo unspecified) | -2.13%

Row | Structure (SMILES) | cytotoxicity at 10 µM
24 | CN(C)C(C(=O)N1CCCN(C(=O)C2CCC2)CC1)c1ccccc1F (stereo unspecified) | -2.11%
25 | O=C1C(Nc2ccc3nccnc3n2)CCN1c1ccccc1 (stereo unspecified) | 0.562%
26 | O=C1CO[C@H]2CN(C3CCOCC3)C[C@H]2N1Cc1ccncc1 | 5.89%
27 | CN(C)c1nc(NCCc2ccccn2)ncc1F | -4.84%
28 | NC(=O)NCC(=O)N1C[C@@H]2CC[C@H]1CN(Cc1cscn1)C2 | 8.86%
29 | Cn1ccnc1C1CCN(S(=O)(=O)c2ccc3oc(=O)[nH]c3c2)CC1 | 1.93%
30 | O=C(c1cc(F)ccc1F)C1CCN(C(=O)c2ccc(=O)[nH]n2)CC1 | 3.42%
31 | CCOc1cc(CNCC2CN(C3CC3)CCO2)ccc1OC (stereo unspecified) | -5.95%
32 | O=C(c1ccc(Cl)s1)N1CCCn2nc(CN3CC[C@H](F)C3)cc2C1 | -1.44%
33 | CC(C)OCCN1CCN(c2ccc(CN(C)C)cn2)CC1 | -5.89%
34 | Fc1cccc(Nc2nc(N3CCCC3)nc3c2CNCC3)c1 | -18%
35 | COCCc1noc(CN2CCCC(Cn3cncn3)C2)n1 (stereo unspecified) | -2.55%
36 | O=C(NCCc1cc(=O)[nH]cn1)c1[nH]nc2c1CCCC2 | 2.22%
37 | CC1CCN(CCNC(=O)C2CCN(C(=O)C3CC3)CC2)CC1 | 6.86%
38 | CN(Cc1noc2c1CCCC2)C(=O)C1CCOc2ccccc2C1 (stereo unspecified) | -7.11%
39 | COCCN1C(=O)CC[C@@H]2[C@@H]1CCN2S(=O)(=O)C1CC1 | -98.4%
40 | O=C1CC2(CCN(Cc3ccc(Cl)s3)C2)C(=O)N1 (stereo unspecified) | -3.3%
41 | Cc1cc(C(F)(F)F)nc(C2CCN(C(=O)CO)CC2)n1 | -2.14%
42 | CN(Cc1cnc(N)nc1)C(=O)c1coc(COc2ccccc2)n1 | 1.58%
43 | Cc1ccc2c(c1)OCCCC2NCc1nccn1Cc1ccccc1 (stereo unspecified) | -9.4%
44 | O=C(NC1CCN(C2CC2)CC1)c1cc(Cl)ccc1-n1cnnn1 | 3.43%
45 | O=C(NC[C@H]1OC[C@@H](NCc2ccc(F)cc2)[C@@H]1O)c1ccncc1 | 7.2%
46 | CCCc1ncc(C(=O)N2CCOC(c3nc(C)n[nH]3)C2)s1 (stereo unspecified) | -0.12%

Row | Structure (SMILES) | cytotoxicity at 10 µM
47 | Cc1ccc(-c2nnc(CN3CCn4c(nnc4C4CC4)C3)o2)cc1 | -6.37%
48 | Cc1cccc(C(C(=O)NCc2nc(-c3ncccn3)no2)N(C)C)c1 (stereo unspecified) | -1.57%
49 | CN1CC2(CCC(C(=O)O)CC2)Oc2ccccc2C1=O (stereo unspecified) | 2%
50 | Cc1cccnc1C(=O)N1CCCC(Cc2cncc3ccccc23)C1 (stereo unspecified) | -18%
51 | CN(CC(=O)NC(C)(C)C)C(=O)c1cccn1CCc1ccccc1 | 6.1%
52 | CC(=O)Nc1ccc2nc(-c3nccn3CCCN(C)C)ccc2c1 | -6.07%
53 | COc1ccc(F)cc1C(C(=O)O)N1CCCN(C2CCCC2)CC1 (stereo unspecified) | -8.63%
54 | CC(C)CCN1CCCC(Cn2cc(CCO)nn2)C1 (stereo unspecified) | -6.02%
55 | CC(C)OCCC(=O)NCCC(=O)N1CCN(c2ccccn2)CC1 | 2.56%
56 | NCc1n[nH]c(-c2ccc(F)cc2)n1 | 0.186%
57 | Cn1ccc(C(=O)NC2CCC23CCN(CC2CCOCC2)CC3)c1 (stereo unspecified) | -149%
58 | Cc1nnsc1C(=O)N1CCN(C(=O)C2CCC2)[C@@H]2CS(=O)(=O)C[C@@H]21 | -2%
59 | O=C(CCS(=O)(=O)C1CCCC1)N1CCCC(n2ccnc2)C1 (stereo unspecified) | -0.968%
60 | CSc1ncccc1C(=O)N1CCC2(CC1)OCCCC2O (stereo unspecified) | -7.16%
61 | Cc1nc(CC(=O)N2CCn3c(nnc3C(C)C)C2)cs1 | -12.3%
62 | CC(C)CCC(=O)NCC(=O)N1CCCCCC1c1ccco1 (stereo unspecified) | 7.47%
63 | CC(=O)N1CCCN(C(=O)Cc2c(C)nc(C)[nH]c2=O)CC1 | -8.28%
64 | Cc1cccc(C(=O)N2CC[C@H]3C[C@@H](C)O[C@@H]3C2)n1 | 5.37%
65 | CCNC(=O)N1CCC2(CC1)CCn1c(-c3cccc(OC)c3)cnc12 | 2.81%
66 | c1ccc(CN2CCC(NCCSc3cnn[nH]3)CC2)cc1 | -5.16%
67 | CC(C)(C)n1ccc(C(=O)N2CCCC(c3ncc[nH]3)C2)c1 (stereo unspecified) | 2.96%
68 | COc1ccc(C(=O)N2CCCC(CNS(C)(=O)=O)C2)cc1F (stereo unspecified) | -5.45%
69 | Cc1cccc(C(=O)NCCNCC2CNc3ccnn3C2)c1 (stereo unspecified) | -0.00278%

Row | Structure (SMILES) | cytotoxicity at 10 µM
70 | CC(C)(C)CN(CCC#N)C(=O)c1cccc(CN2CCCC2)c1 | 0.234%
71 | O=C1CCC2(CCNCC2)CN1Cc1nncn1CCc1ccccc1 | -10.1%
72 | CN(C)c1ncccc1CNS(=O)(=O)c1c(F)cccc1F | -9.91%
73 | Cc1nccn1C1CCCN(C(=O)c2cc(O)nc3ccccc23)C1 (stereo unspecified) | -6.9%
74 | Cc1ccccc1CN1CCN(CC(=O)Nc2cccnc2)CC1 | -2.82%
75 | O=C(c1cscn1)N1CCc2ncc(CN3CCOCC3)n2CC1 | -75.6%
76 | CCS(=O)(=O)N1CCCC(c2nccn2Cc2cccnc2)C1 (stereo unspecified) | -2.78%
77 | Cc1ccc(C(=O)NCCNC(=O)c2cncnc2C(C)C)cc1F | 9.52%
78 | NC(=O)CN1CCCC(c2ccnc(Nc3ncccn3)c2)C1 (stereo unspecified) | 10.1%
79 | CCC(C)(NCC(N)=O)c1nccs1 (stereo unspecified) | 7.3%
80 | Cc1nc(N2CCCCC2)ncc1-c1cc(O)[nH]n1 | 2.76%
81 | CCOc1cncc(N2CCCC2c2nnc3n2CCCCC3)n1 (stereo unspecified) | -5.93%
82 | CC(=O)N1C[C@@H](c2ccsc2)[C@@H]2CN(Cc3ccccc3)CC[C@@H]21 | 6.76%
83 | O=C(NCC1CCC2(CCNCC2)CO1)c1ccno1 (stereo unspecified) | 12.5%
84 | Cc1ccc(NC2CCN(C(=O)CCCc3ccccn3)CC2)cc1 | 13.3%
85 | Cn1cc(C2CCCN2Cc2csc(-c3ccsc3)n2)cn1 (stereo unspecified) | -8.21%
86 | O=C(CCCn1cnc2ccccc2c1=O)Nc1nc[nH]n1 | -4.84%
87 | COCCN1C(=O)C2(CCC(C(=O)Nc3ccc(C)cc3)CC2)N=C1C (stereo unspecified) | 12.3%
88 | CC(=O)NCCCC(=O)NC(C)c1nnc2n1CCC2 (stereo unspecified) | -10.3%
89 | Cc1ccc(-c2nc(CN3CCOC(Cn4cccn4)C3)no2)cc1 (stereo unspecified) | -8.93%
90 | Cn1cnnc1C1CCN(C(=O)c2cc3c(s2)CCCC3)CC1 | -19%
91 | CN(C)[C@H]1CN(C(=O)CCCc2ccc(F)cc2)C[C@@H]1C1CC1 | -3.01%
92 | CS(=O)(=O)NC(=O)c1nnn(-c2ccccc2)c1C1CC1 | -7.09%

Row | Structure (SMILES) | cytotoxicity at 10 µM
93 | CC(C(=O)NC1(C#N)CCCCC1)N1CCc2c(ncn2C2CC2)C1 (stereo unspecified) | 7.66%
94 | CC(CNC(=O)c1c[nH]nn1)Oc1ccc(Cl)cc1 (stereo unspecified) | 9.27%
95 | OC(COCc1ccccc1F)CN1CCC(Cn2cccn2)CC1 (stereo unspecified) | -10.2%
96 | O=C(COCC(=O)N(c1ccccc1)c1ccccc1)N1CCCCC1 | 2.33%
97 | Cc1nc(CN2CCc3cc(C(=O)O)c(N(C)C)nc3CC2)cs1 | 3.42%
98 | N#Cc1ccc(OCCCN2CCc3cncnc3C2)cc1 | -10%
99 | CCN1C[C@@H]2CN(S(=O)(=O)c3cccs3)C[C@@H]2C1=O | -2.42%
100 | CNc1cnc(CC2COCCN(Cc3ccccc3)C2)cn1 (stereo unspecified) | 10.9%
101 | CC(C)C(NC(=O)c1ccco1)C(=O)N1CCC2(CC1)OCCO2 (stereo unspecified) | 6.05%
102 | CCOc1ncccc1CNC(=O)Nc1cc(C)nn1C | 1.25%
103 | CC(=O)c1ccc(S(=O)(=O)NCc2cccnc2N(C)C)cc1 | 12.6%
104 | COc1ccc(Br)cc1Cn1nc(C(N)=O)ccc1=O | 8.09%
105 | Cc1ccc2nccc(C(=O)N3CCOC(CCN(C)C)C3)c2c1 (stereo unspecified) | 10.8%
106 | CC(C)c1nnc2n1CCN(C(=O)c1cnc(C3CC3)s1)C2 | 4.87%
107 | Cn1cc(CN2C[C@@H]3COC[C@]3(C(=O)NCc3cccs3)C2)cn1 | 7.22%
108 | CCCC(=O)N1CCc2nc3cc(OC)c(OC)cc3c(=O)n2CC1 | -13.2%
109 | CCc1nc(CN2CCCN(C(=O)C3CCOCC3)CC2)cs1 | -8.11%
110 | CSCC(C)(O)CNc1ncccc1I (stereo unspecified) | -2.36%
111 | CN1CCc2cc(C(CNS(=O)(=O)c3cccs3)N3CCCC3)ccc21 (stereo unspecified) | 2.66%
